The results in this text go back to ChEMBL document CHEMBL4049456, “Identification of 4-(Aminomethyl)-6-(trifluoromethyl)-2-(phenoxy)pyridine Derivatives as Potent, Selective, and Orally Efficacious Inhibitors of the Copper-Dependent Amine Oxidase, Lysyl Oxidase-Like 2 (LOXL2)” (J Med Chem, 2017).

Data set [1] in a line: Cmax in C57BL/6 mouse plasma at 30 mg/kg, po by LC-MS/MS analysis. It counts as ADME, organism-based. The arrangement: dose 30 mg/kg, route oral. Summed up:
(§1)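 Normal C57BL/6 mice, n = 3 per time point, received a single oral 30 mg/kg dose formulated in 0.5% methylcellulose.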

The target in data set [2] is T1, Lysyl oxidase homolog 2 (Homo sapiens, UniProt Q9Y4K0).
T1 sequence (Q9Y4K0 whole entry): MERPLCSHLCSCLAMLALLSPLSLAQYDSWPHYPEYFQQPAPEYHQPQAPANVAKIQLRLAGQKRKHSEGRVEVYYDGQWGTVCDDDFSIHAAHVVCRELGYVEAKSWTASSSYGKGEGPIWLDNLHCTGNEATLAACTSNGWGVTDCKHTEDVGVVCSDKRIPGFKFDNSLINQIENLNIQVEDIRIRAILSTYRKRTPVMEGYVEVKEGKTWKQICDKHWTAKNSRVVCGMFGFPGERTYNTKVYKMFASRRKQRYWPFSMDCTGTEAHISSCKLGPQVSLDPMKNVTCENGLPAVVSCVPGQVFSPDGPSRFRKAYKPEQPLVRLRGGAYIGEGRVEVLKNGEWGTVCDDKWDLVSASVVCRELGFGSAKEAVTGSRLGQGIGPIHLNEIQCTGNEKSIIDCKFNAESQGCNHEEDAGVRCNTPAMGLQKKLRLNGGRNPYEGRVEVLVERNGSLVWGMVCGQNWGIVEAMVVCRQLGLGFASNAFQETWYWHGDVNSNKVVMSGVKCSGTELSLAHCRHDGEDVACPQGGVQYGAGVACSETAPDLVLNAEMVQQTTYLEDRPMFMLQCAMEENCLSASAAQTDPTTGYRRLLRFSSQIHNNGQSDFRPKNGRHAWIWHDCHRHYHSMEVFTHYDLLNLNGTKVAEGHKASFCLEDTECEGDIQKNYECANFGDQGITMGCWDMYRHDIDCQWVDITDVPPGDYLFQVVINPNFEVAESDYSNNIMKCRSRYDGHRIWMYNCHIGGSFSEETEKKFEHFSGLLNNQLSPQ
The data set is described as follows: Inhibition of human LOXL2 expressed in CHO cells assessed as reduction of H2O2 production from oxidative deamination of DAP preincubated for 2 hrs followed by substrate addition in presence of 0.1% BSA measured every 2 mins for 1 hr by amplex red reagent-based fluorescence assay. It counts as cell-based.

Data set [3] can be described thus: Cmax in C57BL/6 mouse lung at 30 mg/kg, po by LC-MS/MS analysis. It is filed as ADME, organism-based. The arrangement: dose 30 mg/kg, route oral. Summed up: as §1
For data set [4], the target named is T1, Lysyl oxidase homolog 2. Description: Inhibition of human LOXL2 expressed in CHO cells assessed as reduction of H2O2 production from oxidative deamination of DAP preincubated for 2 hrs followed by substrate addition measured every 2 mins for 1 hr by amplex red reagent-based fluorescence assay. It counts as cell-based.
Data set [5] addresses T1, Lysyl oxidase homolog 2. Description: Inhibition of recombinant human LOXL2 expressed in human whole blood assessed as reduction of H2O2 production from oxidative deamination of DAP preincubated for 2 hrs followed by substrate addition measured every 2 mins for 1 hr by amplex red reagent-based fluorescence assay.
The nature of data set [6]: Protein binding in human plasma. It is filed as ADME, cell-free. The following applies: read-out: PPB (converted).
Data set [7] addresses T2, Lysyl oxidase homolog 2 (Homo sapiens) (UniProt Q9Y4K0).
T2 sequence (whole entry): T1 sequence (Q9Y4K0 whole entry)
The data set is described as follows: Irreversible inhibition of human LOXL2 assessed as catalytic activity preincubated for 2 hrs followed by substrate addition measured every 2 mins for 1 hr by amplex red reagent-based fluorescence assay relative to control. The arrangement: concentration or dose not given beside the values.

Data set [8] has as its target T2, Lysyl oxidase homolog 2 (Homo sapiens). The data set is described as follows: Irreversible inhibition of human LOXL2 assessed as reduction of H2O2 production from oxidative deamination of DAP at 1000 times IC50 preincubated for 2 hrs followed by compound washout and subsequent incubation for 2 hrs prior to substrate addition measured every 2 mins for 40 mins by amplex red reagent-based fluorescence assay relative to control. Summed up:
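Wells were washed repeatedly with PBS and equilibrated for 2 h. Recovered activity was then compared with nonwashed controls.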

pIC50: −log10 of the molar value.

As a reminder, the Cmax is the maximum level reached in the sampled fluid or tissue. As usually defined, the pIC50 is −log10 of the IC50, conventionally taken in molar units. For `Cl.Cl.NCc1cc(Oc2cccc(C(=O)N3CC[C@@H](N)C3)c2)nc(C(F)(F)F)c1`, the Cmax in data set [1] worked out at 670 nM; in data set [3], 1.23 µM. In addition, the results for the negative-log IC50 (pIC50) in data set [2], in data set [4] and in data set [5] were 7.00, 7.24 and 6.16, respectively.

With `COCCNC(=O)c1cccc(Oc2cc(CN)ccn2)c1`, the pIC50 in data set [2] is 6.54; in data set [4], 6.80; in data set [5] it was 5.54.

As for `NCc1ccnc(Oc2cccc(C(=O)N3CCc4ccccc4C3)c2)c1`, the pIC50 in data set [2] was 6.43; in data set [4], 6.92; in data set [5], 5.10.

For `COCCNC(=O)c1ccc(Oc2cc(CN)ccn2)cc1`, the figures for the pIC50 in data set [2], in data set [4] and in data set [5] were 5.82, 6.30 and 4.52, respectively.

In the case of `NCc1cc(O[C@H]2CCCN(C(=O)Nc3ccccc3)C2)nc(C(F)(F)F)c1`, the values for the Cmax in data set [1] and in data set [3] were 1900 nM and 30 µM, respectively. For the same compound, the values for the pIC50 in data set [2], in data set [4] and in data set [5] were 6.80, 6.89 and 5.70, respectively.

As for `NCc1ccnc(Oc2cccc(C(=O)NCc3cc4ccccc4s3)c2)c1`, the pIC50 in data set [2] is 6.96; in data set [4] it was 7.10; in data set [5], 5.77.

For `NCc1cc(Oc2cccc(Oc3ccccc3)c2)nc(C(F)(F)F)c1`, the pIC50 was 6.57 in data set [2], 7.17 in data set [4] and 4.64 in data set [5].

A word on the inhibition: it is the change of the read-out against control, counted positive when it falls. As for `Cl.NCc1cc(Oc2cccc(C(=O)Nc3ccccc3)c2)nc(C(F)(F)F)c1`, the Cmax was 860 nM in data set [1] and 10.3 µM in data set [3]. In addition, the fraction unbound in data set [6] is 0.04. Further, the pIC50 in data set [2] was 7.21; in data set [4], 7.38; in data set [5], 5.54. The inhibition in data set [7] amounted to 98%; in data set [8], 88%.

Regarding `NCc1ccnc(Oc2cccc(C(=O)Nc3ccccc3)c2)c1`, the pIC50 in data set [2] was 6.89; in data set [4], 7.25; in data set [5], 5.89.

Consider `NCc1ccnc(Cl)c1`, for which the inhibition was 93% in data set [7] and 32% in data set [8].

For `Cl.NCc1cc(Oc2cccc(C(=O)NCCn3cnnn3)c2)nc(C(F)(F)F)c1`, the Cmax turned out to be 1990 nM in data set [1] and 3.46 µM in data set [3]. Moreover, the pIC50 was 7.10 in data set [2], 7.37 in data set [4] and 6.55 in data set [5]. For the same compound, the inhibition in data set [7] is 97%; in data set [8], 77%.

As for `NCc1cc(Oc2cccc(C(=O)NCc3cc4ccccc4s3)c2)nc(C(F)(F)F)c1`, the negative logarithm of the IC50 (pIC50) was 7.00 in data set [2], 7.47 in data set [4] and 5.00 in data set [5].

Take `CONC(=O)c1cccc(Oc2cc(CN)cc(C(F)(F)F)n2)c1.Cl`: the Cmax in data set [1] was 630 nM; in data set [3], 8.78 µM. For the same compound, the pIC50 is 6.85 in data set [2], 7.02 in data set [4] and 6.08 in data set [5].

With `Cl.NCc1cc(Oc2cccc(C(=O)NCCS(N)(=O)=O)c2)nc(C(F)(F)F)c1`, the Cmax in data set [1] was 1040 nM; in data set [3], 0.54 µM. For the same compound, the pIC50 is 7.21 in data set [2], 7.46 in data set [4] and 6.51 in data set [5]. Further, the inhibition came to 97% in data set [7] and 75% in data set [8].

As to `NCc1ccnc(Oc2cccc(C(=O)NCc3ccccc3)c2)c1`, the pIC50 in data set [2] was 6.96; in data set [4], 7.21; in data set [5], 5.85.

Consider `NCc1cc(O[C@@H]2CCCN(C(=O)Nc3ccccc3)C2)nc(C(F)(F)F)c1`, for which the pIC50 is 6.21 in data set [2], 6.24 in data set [4] and 4.40 in data set [5].

For `NCc1ccnc(Oc2cccc(C(=O)Nc3ccc(C(=O)O)cc3)c2)c1`, the pIC50 in data set [2] is 6.52; in data set [4] it was 7.09; in data set [5], 5.85.

In the case of `N=C(N)c1cccc(CNC(=O)c2cccc(Oc3cc(CN)ccn3)c2)c1`, the results for the pIC50 in data set [2], in data set [4] and in data set [5] were 6.19, 6.74 and 5.28, respectively.

For `Cl.NCc1cc(Oc2cccc(C(=O)NC[C@@H](O)CO)c2)nc(C(F)(F)F)c1`, the values for the Cmax in data set [1] and in data set [3] were 2770 nM and 1.92 µM, respectively. Further, the pIC50 in data set [2] is 7.06; in data set [4], 7.11; in data set [5], 6.26. The inhibition in data set [7] came to 96%; in data set [8] it was 77%.

Take `NCc1ccnc(OC2CCCCC2)c1`: the pIC50 in data set [2] is 5.74; in data set [4], 6.07; in data set [5], 4.54.

Turning to `COc1ccc(NC(=O)c2cccc(Oc3cc(CN)ccn3)c2)cc1`, the values for the pIC50 in data set [2], in data set [4] and in data set [5] were 6.80, 7.28 and 5.74, respectively.

For `NCc1ccnc(Oc2ccc(C(=O)Nc3ccccc3)cc2)c1`, the pIC50 is 6.12 in data set [2], 6.57 in data set [4] and 4.41 in data set [5].

Regarding `Cl.NCc1cc(Oc2cccc(C(=O)N3CC[C@@H](O)C3)c2)nc(C(F)(F)F)c1`, the Cmax in data set [1] was 5130 nM; in data set [3], 9.13 µM. The values for the pIC50 in data set [2], in data set [4] and in data set [5] were 6.82, 6.96 and 6.04, respectively. For the same compound, the inhibition in data set [7] worked out at 95%; in data set [8], 75%.

`NCc1ccnc(Oc2cccc(C(=O)Nc3ccc(F)cc3)c2)c1`: the pIC50 in data set [2] is 6.89; in data set [4] it was 7.30; in data set [5], 5.80.
